# Test system: HEK-293T
# Experiment: Multiplex assay against HEK293T;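 as to Population Tubulin-Different-Phenotype (%): share of the cells with healthy nuclei that show this phenotype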
# Format: toxicity, cell-based
# Conditions: human
# Procedure, shortened: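 Imaging took place on a CQ1 microscope at 37°C and 5% CO2 once compound had been added to live cells stained at seeding with Hoechst33342, BioTracker Green Microtubule Cytoskeleton Dye, MitoTracker Red and Annexin V Alexa Fluor 680. CellPathfinder machine-learning gating classed cells as Hoechst high-intensity objects or normal cells, classed normal cells as having healthy, pyknosed or fragmented nuclei, and classed pyknosed cells as mitotic or apoptotic. Tubulin, mitochondrial-mass and membrane-permeability phenotypes are per cents of the healthy-nucleus cells.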
# [1] = 12 h, 1 µM, compound concentration 1 uM, replicate 1
# [2] = 12 h, 1 µM, compound concentration 1 uM, replicate 2
# [3] = 12 h, 10 µM, compound concentration 10 uM, replicate 1
# [4] = 12 h, 10 µM, compound concentration 10 uM, replicate 2
# [5] = 24 h, 1 µM, compound concentration 1 uM, replicate 1
# [6] = 24 h, 1 µM, compound concentration 1 uM, replicate 2
# [7] = 24 h, 10 µM, compound concentration 10 uM, replicate 1
# [8] = 24 h, 10 µM, compound concentration 10 uM, replicate 2
# [9] = 48 h, 1 µM, compound concentration 1 uM, replicate 1
# [10] = 48 h, 1 µM, compound concentration 1 uM, replicate 2
# [11] = 48 h, 10 µM, compound concentration 10 uM, replicate 1
# [12] = 48 h, 10 µM, compound concentration 10 uM, replicate 2
structure (smiles),measurement,setting,value
O=C(Cc1ccc(-c2ccc(OCCN3CCOCC3)cc2)cn1)NCc1ccccc1 [TIRBANIBULIN],Population Apoptotic (%),[1],34%
same,Population Fragmented Nuclei (%),[1],17%
same,Population Healthy Nuclei (%),[1],21%
same,Population Hoechst High Intensity Objects (%),[1],12%
same,Population Membrane Permeable-Phenotype (%),[1],0%
same,Population Mitochondria Different-Phenotype (%),[1],58%
same,Population Mitotic Cells (%),[1],65%
same,Population Normal (%),[1],87%
same,Population Pyknosed Nuclei (%),[1],61%
same,Population Tubulin-Different-Phenotype (%),[1],2%
same,Total Cell Count,[1],193
same,Population Apoptotic (%),[2],16%
same,Population Fragmented Nuclei (%),[2],8%
same,Population Healthy Nuclei (%),[2],30%
same,Population Hoechst High Intensity Objects (%),[2],2%
same,Population Membrane Permeable-Phenotype (%),[2],10%
same,Population Mitochondria Different-Phenotype (%),[2],23%
same,Population Mitotic Cells (%),[2],83%
same,Population Normal (%),[2],97%
same,Population Pyknosed Nuclei (%),[2],60%
same,Population Tubulin-Different-Phenotype (%),[2],11%
same,Total Cell Count,[2],231
same,Population Apoptotic (%),[3],52%
same,Population Fragmented Nuclei (%),[3],20%
same,Population Healthy Nuclei (%),[3],21%
same,Population Hoechst High Intensity Objects (%),[3],18%
same,Population Membrane Permeable-Phenotype (%),[3],0%
same,Population Mitochondria Different-Phenotype (%),[3],79%
same,Population Mitotic Cells (%),[3],47%
same,Population Normal (%),[3],81%
same,Population Pyknosed Nuclei (%),[3],58%
same,Population Tubulin-Different-Phenotype (%),[3],27%
same,Total Cell Count,[3],169
same,Population Apoptotic (%),[4],17%
same,Population Fragmented Nuclei (%),[4],5%
same,Population Healthy Nuclei (%),[4],28%
same,Population Hoechst High Intensity Objects (%),[4],5%
same,Population Membrane Permeable-Phenotype (%),[4],2%
same,Population Mitochondria Different-Phenotype (%),[4],23%
same,Population Mitotic Cells (%),[4],82%
same,Population Normal (%),[4],95%
same,Population Pyknosed Nuclei (%),[4],66%
same,Population Tubulin-Different-Phenotype (%),[4],6%
same,Total Cell Count,[4],160
same,Population Apoptotic (%),[5],39%
same,Population Fragmented Nuclei (%),[5],17%
same,Population Healthy Nuclei (%),[5],21%
same,Population Hoechst High Intensity Objects (%),[5],14%
same,Population Membrane Permeable-Phenotype (%),[5],2%
same,Population Mitochondria Different-Phenotype (%),[5],37%
same,Population Mitotic Cells (%),[5],60%
same,Population Normal (%),[5],85%
same,Population Pyknosed Nuclei (%),[5],61%
same,Population Tubulin-Different-Phenotype (%),[5],5%
same,Total Cell Count,[5],194
same,Population Apoptotic (%),[6],27%
same,Population Fragmented Nuclei (%),[6],6%
same,Population Healthy Nuclei (%),[6],29%
same,Population Hoechst High Intensity Objects (%),[6],2%
same,Population Membrane Permeable-Phenotype (%),[6],6%
same,Population Mitochondria Different-Phenotype (%),[6],25%
same,Population Mitotic Cells (%),[6],72%
same,Population Normal (%),[6],97%
same,Population Pyknosed Nuclei (%),[6],63%
same,Population Tubulin-Different-Phenotype (%),[6],33%
same,Total Cell Count,[6],207
same,Population Apoptotic (%),[7],54%
same,Population Fragmented Nuclei (%),[7],21%
same,Population Healthy Nuclei (%),[7],16%
same,Population Hoechst High Intensity Objects (%),[7],17%
same,Population Membrane Permeable-Phenotype (%),[7],0%
same,Population Mitochondria Different-Phenotype (%),[7],82%
same,Population Mitotic Cells (%),[7],45%
same,Population Normal (%),[7],82%
same,Population Pyknosed Nuclei (%),[7],62%
same,Population Tubulin-Different-Phenotype (%),[7],17%
same,Total Cell Count,[7],168
same,Population Apoptotic (%),[8],22%
same,Population Fragmented Nuclei (%),[8],5%
same,Population Healthy Nuclei (%),[8],25%
same,Population Hoechst High Intensity Objects (%),[8],5%
same,Population Membrane Permeable-Phenotype (%),[8],7%
same,Population Mitochondria Different-Phenotype (%),[8],23%
same,Population Mitotic Cells (%),[8],77%
same,Population Normal (%),[8],94%
same,Population Pyknosed Nuclei (%),[8],68%
same,Population Tubulin-Different-Phenotype (%),[8],18%
same,Total Cell Count,[8],160
same,Population Apoptotic (%),[9],56%
same,Population Fragmented Nuclei (%),[9],25%
same,Population Healthy Nuclei (%),[9],23%
same,Population Hoechst High Intensity Objects (%),[9],16%
same,Population Membrane Permeable-Phenotype (%),[9],5%
same,Population Mitochondria Different-Phenotype (%),[9],45%
same,Population Mitotic Cells (%),[9],43%
same,Population Normal (%),[9],83%
same,Population Pyknosed Nuclei (%),[9],50%
same,Population Tubulin-Different-Phenotype (%),[9],24%
same,Total Cell Count,[9],187
same,Population Apoptotic (%),[10],40%
same,Population Fragmented Nuclei (%),[10],12%
same,Population Healthy Nuclei (%),[10],43%
same,Population Hoechst High Intensity Objects (%),[10],4%
same,Population Membrane Permeable-Phenotype (%),[10],12%
same,Population Mitochondria Different-Phenotype (%),[10],25%
same,Population Mitotic Cells (%),[10],60%
same,Population Normal (%),[10],95%
same,Population Pyknosed Nuclei (%),[10],44%
same,Population Tubulin-Different-Phenotype (%),[10],50%
same,Total Cell Count,[10],213
same,Population Apoptotic (%),[11],56%
same,Population Fragmented Nuclei (%),[11],29%
same,Population Healthy Nuclei (%),[11],13%
same,Population Hoechst High Intensity Objects (%),[11],17%
same,Population Membrane Permeable-Phenotype (%),[11],0%
same,Population Mitochondria Different-Phenotype (%),[11],66%
same,Population Mitotic Cells (%),[11],44%
same,Population Normal (%),[11],82%
same,Population Pyknosed Nuclei (%),[11],56%
same,Population Tubulin-Different-Phenotype (%),[11],11%
same,Total Cell Count,[11],160
same,Population Apoptotic (%),[12],36%
same,Population Fragmented Nuclei (%),[12],7%
same,Population Healthy Nuclei (%),[12],39%
same,Population Hoechst High Intensity Objects (%),[12],4%
same,Population Membrane Permeable-Phenotype (%),[12],9%
same,Population Mitochondria Different-Phenotype (%),[12],23%
same,Population Mitotic Cells (%),[12],63%
same,Population Normal (%),[12],95%
same,Population Pyknosed Nuclei (%),[12],52%
same,Population Tubulin-Different-Phenotype (%),[12],20%
same,Total Cell Count,[12],145
